Reference: paper PMC9165018 (Journal of medicinal chemistry, 2022)
Where “and” joins values, the source holds several entries; their conditions need not be identical. Identical values can stand only once. Entries after “also recorded” stand apart in the source; their conditions may differ. Like-named read-outs stand apart in the source and are kept apart here.

How the values were obtained:
MIA PaCa-2 cells [1] = experiment: 3-day MTT assay in glucose- or galactose-containing medium; assay type: cell-based
Procedure, shortened: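 MIA PaCa-2 cells were treated with test compound for 3 days in glucose-containing medium. MTT (3 mg/mL solution) was added for 4 h at 37 °C. Supernatant was removed, formazan was dissolved in DMSO, and absorbance was read at 570 nm. IC50 came from nonlinear regression of log concentration–response curves. Experiments were run at least three times.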

MIA PaCa-2 cells [2] = experiment: 7-day MTT growth inhibition assay, MIA PaCa-2; assay type: cell-based; settings: for activity (cytotoxicity in pancreatic cancer cells): 7-day MTT assay; for IC50: Homo sapiens, MIA PaCa-2, 168 h
Procedure, shortened: (§1)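 Cells were seeded in glucose-containing medium (MIA PaCa-2 200 cells/well; BxPC-3 300 cells/well), incubated overnight at 37 °C, 5% CO2, then exposed to test compound or DMSO for 7 days. MTT (3 mg/mL solution) was added for 4 h, formazan dissolved in DMSO, and A570 read. Inhibition = [1 − (At−Ab)/(Ac−Ab)] × 100. IC50 came from nonlinear regression; at least three independent runs.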

[3] = Microsomal stability test, mouse liver microsome; assay type: in vitro ADME; settings: MLM and HLM t1/2, vs compound 1
[4] = Microsomal stability test, human liver microsome; assay type: in vitro ADME; settings: human liver microsomes
Procedure, shortened: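 Human liver microsomes (10 µL at 20 mg/mL) were combined with 330 µL 0.1 M phosphate buffer (3.3 mM MgCl2) and 40 µL of 10 µM test compound, with NADPH in the same buffer. Verapamil was the positive control.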

OXPHOS Complex I = experiment: NAD+/NADH ratio; assay type: cell-based; settings: MIA PaCa-2 cells, NAD/NADH-Glo Assay, 2 days treatment
Procedure, shortened: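 MIA PaCa-2 cells (5 × 10^3/well) were treated the next day for 48 h with test compound in RPMI 1640 + 10% FBS. Cells were PBS-washed and lysed in bicarbonate base buffer with 1% DTAB. For NAD+, lysate was acid-treated (0.4 N HCl); for NADH, lysate was heated directly; both at 60 °C for 15 min, then neutralised with Trizma. After 30 min with Glo detection reagent, luminescence was read. IC50 of the NAD+/NADH ratio came from nonlinear regression.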

BxPC-3 cells = experiment: 7-day MTT growth inhibition assay, BxPC-3; assay type: cell-based; settings: Homo sapiens, BXPC-3, 168 h, read-out: IC50 in BxPC-3 cells
Procedure, shortened: as §1

Pan02 cells = experiment: Pan02 syngeneic pancreatic cancer model efficacy study; assay type: in vivo; settings: for tumor growth inhibition: Pan02 syngeneic model
Procedure, shortened: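 Female C57BL/6 mice, 6-10 weeks old, received 5×10^6 Pan02 cells s.c. in the right flank and were randomized (n = 5/group) at ~100 mm3. Dosing was daily for 28 days in 10% DMSO/50% PG/40% saline, or 10% DMSO/60% PG/30% saline for the 15 mg/kg dose. Tumours were measured by caliper twice weekly, V = (length × width²)/2. Body weight was recorded before dosing, then twice weekly.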

[5] = Pharmacokinetics in CD-1 mice; assay type: in vivo; settings: plasma
Procedure, shortened: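 CD-1 mice received test compound at 2 mg/kg i.v. or 10 mg/kg p.o., and plasma concentration–time profiles were measured. Parameters came from non-compartmental analysis: AUC(0-tldc) to last detectable concentration and AUC(0-inf) extrapolated to infinity. Terminal half-life used ≥3 terminal-phase points. Bioavailability = (AUCpo × Dose_iv)/(AUCiv × Dose_po) × 100%.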

[6] = read-out: IC50 in MIA PaCa-2 cells

CCN(CC)S(=O)(=O)c1ccc(S(=O)(=O)N2CCC[C@@H](C(=O)N3CCC(OC)CC3)C2)cc1 [Compound 12, (R)-N,N-Diethyl-4-((3-(4-methoxypiperidine-1-carbonyl)piperidin-1-yl)sulfonyl)benzenesulfonamide]
activity in glucose-containing medium (MIA PaCa-2 cells [1]): inactive | improvement in MIA PaCa-2 cell growth inhibition (MIA PaCa-2 cells [2]; vs compound 11): 2 fold

CCN(CC)S(=O)(=O)c1ccc(S(=O)(=O)N2CCC[C@@H](C(=O)NC3COC3)C2)cc1 [Compound 2]
improvement of microsomal stability over compound 1 [3]: more than 30 fold

CCOC(=O)[C@@H]1CCCN(S(=O)(=O)c2ccc(S(=O)(=O)N(CC)CC)cc2)C1 [Compound 1]
HLM t1/2 (human liver microsome half life) [4]: 36 s

CP(C)(=O)c1ccc(S(=O)(=O)N2CCC[C@@H](C(=O)N3CCC(F)(F)CC3)C2)cc1 [Compound 30, (R)-(4,4-Difluoropiperidin-1-yl)(1-((4-(dimethylphosphoryl)phenyl)sulfonyl)piperidin-3-yl)methanone]
activity (cytotoxicity in pancreatic cancer cells) (MIA PaCa-2 cells [2]): complete loss of activity

CN(C)S(=O)(=O)c1ccc(S(=O)(=O)N2CCC[C@@H](C(=O)N3CCC(F)(F)CC3)C2)cc1 [Compound 20, (R)-4-((3-(4,4-Difluoropiperidine-1-carbonyl)piperidin-1-yl)sulfonyl)-N,N-dimethylbenzenesulfonamide]
NAD+/NADH ratio (IC50, nM) Glucose medium (OXPHOS Complex I): 34 ± 15 nM | IC50 (MIA PaCa-2 cells [2]; read-out: MIA PaCa-2 IC50): 118 ± 44 nM

CCN(CC)S(=O)(=O)c1ccc(S(=O)(=O)N2CCC[C@@H](C(=O)N3CCC(F)(F)CC3)C2)cc1 [Compound 16, (R)-4-((3-(4,4-Difluoropiperidine-1-carbonyl)piperidin-1-yl)sulfonyl)-N,N-diethylbenzenesulfonamide]
NAD+/NADH ratio (IC50, nM) Glucose medium (OXPHOS Complex I): 23 ± 18.1 nM

CCC(CC)S(=O)(=O)c1ccc(S(=O)(=O)N2CCC[C@@H](C(=O)N3CCC(F)(F)CC3)C2)cc1 [Compound 25, (R)-(4,4-Difluoropiperidin-1-yl)(1-((4-(pentan-3-ylsulfonyl)phenyl)sulfonyl)piperidin-3-yl)methanone]
IC50 (MIA PaCa-2 cells [2]; [6]): ~10 nM | IC50 (BxPC-3 cells): < 100 nM

O=C([C@@H]1CCCN(S(=O)(=O)c2ccc(S(=O)(=O)N3CC[C@@H](O)C3)cc2)C1)N1CCC(F)(F)CC1 [Compound 21, (4,4-Difluoropiperidin-1-yl)((R)-1-((4-(((R)-3-hydroxypyrrolidin-1-yl)sulfonyl)phenyl)sulfonyl)piperidin-3-yl)methanone]
NAD+/NADH ratio (IC50, nM) Glucose medium (OXPHOS Complex I): 67.5 ± 18.8 nM

CCP(=O)(CC)c1ccc(S(=O)(=O)N2CCC[C@@H](C(=O)N3CCC(F)(F)CC3)C2)cc1 [Compound 31, (R)-(1-((4-(diethylphosphoryl)phenyl)sulfonyl)piperidin-3-yl)(4,4-difluoropiperidin-1-yl)methanone]
activity (cytotoxicity in pancreatic cancer cells) (MIA PaCa-2 cells [2]): complete loss of activity

O=C([C@@H]1CCCN(S(=O)(=O)c2ccc(S(=O)(=O)C3CCC3)cc2)C1)N1CCC(F)(F)CC1 [Compound 27, (R)-(1-((4-(Cyclobutylsulfonyl)phenyl)sulfonyl)piperidin-3-yl)(4,4-difluoropiperidin-1-yl)methanone]
NAD+/NADH ratio (IC50, nM) Glucose medium (OXPHOS Complex I): 3.2 ± 1.3 nM | IC50 (MIA PaCa-2 cells [2]; [6]): ~10 nM | IC50 (BxPC-3 cells): < 100 nM | tumor growth inhibition (Pan02 cells; 2.5 mg/kg i.p. once daily for 28 days): significant tumor growth inhibition

CC(C)S(=O)(=O)c1ccc(S(=O)(=O)N2CCC[C@@H](C(=O)N3CCC(F)(F)CC3)C2)cc1 [Compound 23, (R)-(4,4-Difluoropiperidin-1-yl)(1-((4-(isopropylsulfonyl)phenyl)sulfonyl)piperidin-3-yl)methanone]
NAD+/NADH ratio (IC50, nM) Glucose medium (OXPHOS Complex I): 3.6 nM and 3.6 ± 3.2 nM | IC50 (MIA PaCa-2 cells [2]; [6]): ~10 nM | IC50 (BxPC-3 cells): < 100 nM | tolerability (Pan02 cells; Pan02 model, once daily for 28 days, 20 7.5 mg/kg i.p., 21 15 mg/kg i.p., 27 2.5 mg/kg i.p., 23 10 mg/kg p.o.): well tolerated | tumor growth inhibition (Pan02 cells; 10 mg/kg p.o. once daily for 28 days, 10 mg/kg): significant tumor growth inhibition; also recorded: significant tumor growth delay | AUC(0-inf) ([5]; IV 2 mg/kg): 657.0 nM:h | AUC(0-tldc) ([5]; IV 2 mg/kg): 650.0 nM:h | AUC(0-inf) ([5]; PO 10 mg/kg): 417.1 nM:h | AUC(0-tldc) ([5]; PO 10 mg/kg): 368.1 nM:h
